NR2E3 ag-1: NR2E3 (human) agonism; Q9Y5X4; 0.12% of 320,000 active; inhibition of corepressor binding, % at 4.78 µM; GST-NR2E3/biotin-RetCOR TR-FRET, 1536-well;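 active means percent inhibition above the cutoff of mean plus 3 SD of all tested compounds, set per screening campaign, cut at about 20% in these data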;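 further: 0% = DMSO wells and 100% = biotin wells as full block of FRET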
Target sequence (Q9Y5X4 whole entry, looked up): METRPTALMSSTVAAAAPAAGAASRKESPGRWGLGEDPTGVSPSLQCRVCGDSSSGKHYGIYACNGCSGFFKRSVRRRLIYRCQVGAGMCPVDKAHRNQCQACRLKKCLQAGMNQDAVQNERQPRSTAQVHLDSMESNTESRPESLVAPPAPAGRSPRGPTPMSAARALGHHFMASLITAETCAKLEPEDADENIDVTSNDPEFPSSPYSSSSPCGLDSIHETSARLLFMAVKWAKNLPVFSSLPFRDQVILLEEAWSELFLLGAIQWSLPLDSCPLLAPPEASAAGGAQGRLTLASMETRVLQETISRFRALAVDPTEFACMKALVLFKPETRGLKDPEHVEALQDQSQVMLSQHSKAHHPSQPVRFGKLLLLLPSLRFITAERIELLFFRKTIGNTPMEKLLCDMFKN
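System: GST-tagged NR2E3 plus biotinylated RetCOR corepressor; Buffer or medium: pH 7.5 Tris-based buffer; Probe or stimulus: RetCOR corepressor, biotinylated, 7 nM; Doses: compound at 4.8 µM, single dose; Schedule: 5 h incubation at 4 °C; Technique: time-resolved FRET; Evaluation: percent inhibition of TR-FRET ratio; Replication: one well per compound, singlicate testing.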
NR2E3 ag-2: human photoreceptor-specific nuclear receptor agonism | Q9Y5X4 | inhibition of corepressor binding, % at 3.98 µM | 0.35% of 360,000 active | CHO-S Gal4-NCOR/VP16-NR2E3 two-hybrid, luciferase;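 active means inhibition above the mean of all tested compounds plus 3 SD, cut at about 70% in these data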;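 further: 0% = DMSO with NR2E3 transfected cells and 100% = cells lacking NR2E3 construct; higher means lower luciferase signal from less NR2E3 corepressor binding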
GalR3 antagonist: blocks the human galanin receptor 3; HEK293 GalR3-CNG cAMP membrane potential fluorescence; galR3 body fused to GalR1 C-terminus; inhibition, % at 3 µM; 0.44% of 360,000 active;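 active means inhibition above the screen-wide average plus 3 SD, cut at about 13% in these data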;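 further: forskolin and galanin both at EC90 stimulate the cells; cAMP rise reported by CNG channel membrane potential dye signal; 0% = forskolin plus galanin with DMSO and 100% = forskolin alone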
Rev-erbA mod: modulators of human Rev-erb alpha DNA binding. P20393. Rev-erbα–FITC-DNA binding, fluorescence polarization, 90 min. activity, % at 10 µM. 0.79% of 370,000 active. AID 1259318;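 active means activity above about 14%, limit read from the data; passing the limit was not always enough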;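 further: 0% = DMSO wells with 35 nM protein and 100% = DMSO wells with 750 nM protein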
PG9 binder: binds the HIV-1 gp120 antibody PG9. 0.43% of 360,000 active. inhibition, % at 6.7 µM. AID 624416. TR-FRET gp120-PG9 antibody binding; in the data active means inhibition above about 8.5%
The depositor's hits bear a star; ! = not confirmed by another sample. An excerpt weighted towards active compounds, which were near 1.8% of everything screened.

CN(CCO)C(=O)c1nc[nH]c1C(=O)N1CCN(c2ccccc2)CC1 was read as GalR3 antagonist -4, Rev-erbA mod -3 and PG9 binder 0.
CCN1CCN(Cc2ccc(NC(=O)c3ccc(C)c(NC(=O)c4cncc(-c5cccs5)c4)c3)cc2C(F)(F)F)CC1 was read as NR2E3 ag-2 82*.
CCCCOCCCNC(=O)C[C@H]1C[C@@]2(C(=O)OC)C(=C[C@H](C(C)C)O[C@@H]2C2CC2)N(Cc2ccccc2)C1=O was read as GalR3 antagonist -5, Rev-erbA mod -5 and PG9 binder 1.
For Cn1c(SCCCC(=O)c2ccc(F)cc2)nnc1-c1ccncc1 the results were NR2E3 ag-1 3, NR2E3 ag-2 4, GalR3 antagonist -3 and PG9 binder 1.
Screening CCC(NC(=O)c1cccc2c1C(=O)N(Cc1cccnc1)C2)c1ccccc1 (centres undefined) returned Rev-erbA mod -1.
CC(=O)N(/N=C1\Sc2ccccc2C1=O)c1ccccc1C was read as NR2E3 ag-1 15, NR2E3 ag-2 -47, GalR3 antagonist -1, Rev-erbA mod 3 and PG9 binder -1.
COc1ccc(OC)c(NC2c3ccccc3C(=O)N2c2cccnc2)c1 (centres undefined) was read as NR2E3 ag-1 0, NR2E3 ag-2 -24, Rev-erbA mod 0 and PG9 binder 8.9*.
COC(=O)C(C)Sc1nc2c(c(=O)[nH]c(=O)n2C)n1CCCc1ccccc1 (centres undefined) was read as NR2E3 ag-1 1, NR2E3 ag-2 1, GalR3 antagonist 53*, Rev-erbA mod 3 and PG9 binder 0.
Screening COc1cccc2[nH]c3c(N4CCCCC4)ncnc3c12 returned NR2E3 ag-1 -2, NR2E3 ag-2 -34, GalR3 antagonist 96*, Rev-erbA mod -2 and PG9 binder -3.
For C#Cc1ccc([C@@H]2C=C(C(=O)N3CCN(Cc4ccccc4)CC3)O[C@H](OCCCCO)C2)cc1 the results were NR2E3 ag-1 -1 and NR2E3 ag-2 75*.
`Cc1ccc(S(=O)(=O)NN2C(=O)c3ccccc3NC2c2ccccc2O)cc1` (centres undefined) gave NR2E3 ag-1 3, NR2E3 ag-2 -14, GalR3 antagonist 3, Rev-erbA mod 3 and PG9 binder -2.
`CCOC(=O)N1CCN(C(=O)c2oc3ccc(S(=O)(=O)N4CCCCC4)cc3c2C)CC1` gave NR2E3 ag-1 -2, NR2E3 ag-2 20, GalR3 antagonist -8, Rev-erbA mod -4 and PG9 binder -2.
For NC(=O)c1ccsc1NC(=O)COC(=O)Cc1cccc2ccccc12 the results were NR2E3 ag-1 3, NR2E3 ag-2 -12, GalR3 antagonist 104*, Rev-erbA mod 3 and PG9 binder 0.
For CCc1ccc(-c2nc(CSCC(=O)N3CCN(c4ccccn4)CC3)c(C)o2)cc1 the results were NR2E3 ag-1 4, NR2E3 ag-2 84*, GalR3 antagonist -2, Rev-erbA mod 7 and PG9 binder -2.
Screening NC(=O)c1ccc(N=C2C(=O)Nc3ccc([N+](=O)[O-])cc32)cc1 returned NR2E3 ag-1 1, NR2E3 ag-2 -3, GalR3 antagonist 13*, Rev-erbA mod 11 and PG9 binder -1.
`O=P(O)(O)C(O)(Cc1cccnc1)P(=O)(O)O` gave Rev-erbA mod -9.
`COc1ccc(-c2cc(C(F)(F)F)nc(S(=O)(=O)CCCC(=O)Nc3cccnc3Cl)n2)cc1OC` gave NR2E3 ag-2 -5, GalR3 antagonist 17*, Rev-erbA mod 2 and PG9 binder 1.
For CC1(C)N=C(N)N=C(N)N1c1ccc(CCCCc2ccccc2)cc1 the results were NR2E3 ag-2 -33, GalR3 antagonist 101*, Rev-erbA mod -3 and PG9 binder -1.
Cc1cc(C)c2cc(C#N)c(N3CCCN(S(=O)(=O)c4ccccc4)CC3)nc2c1 was read as NR2E3 ag-1 7.
For N#Cc1ccc(C(=O)NCC2CCN(C(=O)C(=O)c3cccs3)CC2)cc1 the results were GalR3 antagonist 8, Rev-erbA mod 2 and PG9 binder 2.
`COc1ccc(C(=O)c2nccc3cc(OC)c(OC)cc23)cc1OC` gave NR2E3 ag-1 20* and NR2E3 ag-2 1.
For C=CCOc1cccc(C2C(C(=O)c3ccc(C)o3)=C(O)C(=O)N2Cc2ccncc2)c1 (centres undefined) the results were NR2E3 ag-1 12, NR2E3 ag-2 -16, GalR3 antagonist -6, Rev-erbA mod -3 and PG9 binder 11*.
`CC1=NNC(=O)/C1=C\c1cn(-c2ccccc2)nc1-c1ccc(Cl)cc1` gave NR2E3 ag-1 2, NR2E3 ag-2 -5, GalR3 antagonist 21*, Rev-erbA mod -2 and PG9 binder 0.
Screening Cc1ccccc1C(=O)n1ccc2ccc(-c3ccc4ccn(Cc5ccccc5)c4c3)cc21 returned Rev-erbA mod 7.
`O=[N+]([O-])c1cccc(S(=O)(=O)Nc2nc3ccccc3nc2Nc2cccc(S(=O)(=O)N3CCCCC3)c2)c1` gave NR2E3 ag-2 -8, GalR3 antagonist 1, Rev-erbA mod 8 and PG9 binder -2.
For COc1ccc(-c2cnc3c(NC=O)cc(-c4ccccc4OC)cn23)cc1OC the results were NR2E3 ag-2 14, GalR3 antagonist 34*, Rev-erbA mod -5 and PG9 binder -1.
O=[N+]([O-])c1cc(C(F)(F)F)ccc1N1CCN(S(=O)(=O)c2ccc3ccccc3c2)CC1 was read as NR2E3 ag-1 -4, NR2E3 ag-2 28, GalR3 antagonist 16*, Rev-erbA mod 4 and PG9 binder 1.
For CC(C)(C)C(=O)Nc1ccc(N2CCN(c3ccc(C(F)(F)F)cn3)CC2)nc1 the results were NR2E3 ag-1 -4, NR2E3 ag-2 -5, GalR3 antagonist -4, Rev-erbA mod 3 and PG9 binder 0.
`CCCc1cc(=O)oc2c3c(cc(OCC(=O)NCc4ccccn4)c12)OC(C)(C)CC3` gave NR2E3 ag-1 0, NR2E3 ag-2 -21, GalR3 antagonist 16*, Rev-erbA mod -1 and PG9 binder -2.
Cc1cc(/C=C2/SC(=S)N(c3cccc(C(F)(F)F)c3)C2=O)c(C)n1-c1cccnc1 was read as NR2E3 ag-1 -2 and NR2E3 ag-2 88*.
`Cc1cccc(Nc2nc(-c3c(C)nc4ccccn34)cs2)c1` gave NR2E3 ag-1 0, NR2E3 ag-2 78*, GalR3 antagonist -4, Rev-erbA mod -6 and PG9 binder 1.
O=C(COC(=O)c1ccc(O)cc1O)c1ccc2c(c1)OCO2 was read as NR2E3 ag-1 -2, NR2E3 ag-2 -37, GalR3 antagonist -4, Rev-erbA mod -3 and PG9 binder -1.
`CCOC(=O)N(C)[C@H]1C[C@H]2c3[nH]c4cccc(-c5cccc(F)c5)c4c3CCN2C(=O)[C@H]1[C@H](C)O` gave Rev-erbA mod 6.

Screens (PubChem)
